This note sets out measurements from ChEMBL document CHEMBL2407016 (J Med Chem, 2013).

Active and inactive are the calls of the source. No cut-off for these calls is given here. Bounds are passed on as bounds.

For experiment [1], the target named is T1, 1-deoxy-D-xylulose 5-phosphate reductoisomerase (Mycobacterium tuberculosis, UniProt P9WNS1).
T1 sequence (P9WNS1 whole entry): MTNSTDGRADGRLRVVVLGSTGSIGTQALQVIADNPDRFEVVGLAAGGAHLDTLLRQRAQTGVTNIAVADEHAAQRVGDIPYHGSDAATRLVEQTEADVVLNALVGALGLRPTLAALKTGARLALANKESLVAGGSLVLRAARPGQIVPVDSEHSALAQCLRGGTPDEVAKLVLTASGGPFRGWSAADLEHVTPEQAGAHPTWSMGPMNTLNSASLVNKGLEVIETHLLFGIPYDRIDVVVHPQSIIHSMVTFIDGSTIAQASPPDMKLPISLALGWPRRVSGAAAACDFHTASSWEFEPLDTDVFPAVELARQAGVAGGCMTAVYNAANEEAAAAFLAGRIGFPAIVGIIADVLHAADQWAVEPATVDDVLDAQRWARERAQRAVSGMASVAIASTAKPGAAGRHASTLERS
Kind of experiment: Inhibition of Mycobacterium tuberculosis DXR using DXP as substrate measured every 5 secs for 250 secs in presence of NADPH. In short, it runs like this:
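MtDXR activity assay run with NADPH cofactor at 200 μM; IC50 taken from inhibition of enzyme activity.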

The nature of experiment [2]: Inhibition of Plasmodium falciparum DXR using DXP as substrate measured every 5 secs for 250 secs in presence of NADPH.
Experiment [3] is described as follows: Inhibition of Escherichia coli DXR using DXP as substrate measured every 5 secs for 250 secs in presence of NADPH.
Experiment [4] has as its system Mycobacterium tuberculosis. The experiment in a line: Antibacterial activity against Mycobacterium tuberculosis H37Rv assessed as growth inhibition by Alamar blue assay. Format: functional, organism-based.
Experiment [5] concerns the target T2, 1-deoxy-D-xylulose 5-phosphate reductoisomerase (Mycobacterium tuberculosis) (UniProt P9WNS1).
T2 sequence (whole entry): T1 sequence (P9WNS1 whole entry)
Kind of experiment: Inhibition of Mycobacterium tuberculosis DXR using DXP as substrate at 100 uM measured every 5 secs for 250 secs in presence of NADPH relative to control.

The test system of experiment [6] is Plasmodium falciparum. The experiment in a line: Antimalarial activity against Plasmodium falciparum 3D7 assessed as parasite growth inhibition after 18 hrs by SYBR Green-1 staining-based fluorescence assay. Format: functional, organism-based. The conditions noted are these: 3D7, 18 h.
The target in experiment [7] is T1, 1-deoxy-D-xylulose 5-phosphate reductoisomerase. The experiment in a line: Binding affinity to Mycobacterium tuberculosis DXR assessed as dissociation constant by spectrofluorimetric analysis in presence of NADPH and MnCl2. The method in brief: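 Purified MtDXR; binding followed by direct fluorescence from changes in the environment of the protein's six tryptophan residues.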

One may read the IC50 as the midpoint of a concentration-inhibition curve. On to `CCC(=O)N(O)CCCP(=O)(O)O`, for which the IC50 in experiment [1] amounted to 27200 nM.
With `O=CN(O)CCCP(=O)(O)O` [FOSMIDOMYCIN], the IC50 in experiment [2] came out at 32 nM; in experiment [3] it was 50 nM.
Consider `NC(=O)c1cncc(C(=O)N(O)CCCP(=O)(O)O)c1`, for which the IC50 in experiment [1] was found to be 3600 nM.
Regarding `O=C(c1ccccc1)N(O)CCCP(=O)(O)O`, the results for the IC50 in experiment [2], in experiment [3] and in experiment [1] were 61 nM, 130 nM and 2000 nM, respectively.
For orientation: inhibition means the percentage by which the read-out fell short of the control. On to `O=C(c1ccccc1Cc1cccs1)N(O)CCC(c1ccc(Cl)c(Cl)c1)P(=O)(O)O` (stereo not given), for which, in experiment [4], the “growth inhibition (GI)” value was “inactive”. In addition, in experiment [5], the inhibition turned out to be 90%. Moreover, the figures for the IC50 in experiment [6] and in experiment [1] were greater than 10000 nM and 7000 nM, respectively.
With `CC(=O)Oc1cccc(C(=O)N(O)CCC(c2ccc(Cl)c(Cl)c2)P(=O)(O)O)c1` (stereo not given), the “growth inhibition (GI)” value in experiment [4] was “inactive”. Further, the inhibition in experiment [5] was found to be 30%. Moreover, the values for the IC50 in experiment [6] and in experiment [1] were 3900 nM and greater than 100000 nM, respectively.
What is called Kd is the equilibrium constant for the complex coming apart. With `O=CN(O)CCC(c1ccc(Cl)c(Cl)c1)P(=O)(O)O` (stereo not given), in experiment [7], the Kd amounted to 120 nM.
As to `O=C(c1ccccc1)N(O)CCC(c1ccc(Cl)c(Cl)c1)P(=O)(O)O` (stereo not given), the “growth inhibition (GI)” value in experiment [4] is “inactive”. Besides, in experiment [5], the inhibition was 100%. Moreover, the results for the IC50 in experiment [6] and in experiment [1] were 40 nM and 320 nM, respectively. The Kd in experiment [7] stood at 210 nM.
On to `O=C(C1CC1)N(O)CCCP(=O)(O)O`, for which the figures for the IC50 in experiment [3] and in experiment [1] were 4440 nM and 156000 nM, respectively.
`O=C(c1ccccc1-c1ccccc1)N(O)CCC(c1ccc(Cl)c(Cl)c1)P(=O)(O)O` (stereo not given): the “growth inhibition (GI)” value in experiment [4] is “inactive”. Further, in experiment [5], the inhibition turned out to be 60%. Further, the IC50 in experiment [6] was greater than 10000 nM; in experiment [1], 21000 nM.
As to `O=C(c1cccc(Cn2cncn2)c1)N(O)CCC(c1ccc(Cl)c(Cl)c1)P(=O)(O)O` (stereo not given), the “growth inhibition (GI)” value in experiment [4] was “inactive”. In addition, in experiment [5], the inhibition is 90%. For the same compound, the results for the IC50 in experiment [6] and in experiment [1] were 390 nM and 140 nM, respectively. The Kd in experiment [7] came out at 170 nM.
On to `O=C(NCC(=O)N(O)CCCP(=O)(O)O)C1CC1`, for which the values for the IC50 in experiment [2], in experiment [3] and in experiment [1] were 3300 nM, 7100 nM and greater than 200000 nM, respectively.
For the compound `O=C(c1ccc(Cn2cncn2)cc1)N(O)CCC(c1ccc(Cl)c(Cl)c1)P(=O)(O)O` (stereo not given), the “growth inhibition (GI)” value in experiment [4] was “inactive”. The inhibition in experiment [5] was found to be 80%. Moreover, the IC50 in experiment [6] is 190 nM; in experiment [1], 1200 nM. Moreover, in experiment [7], the Kd worked out at 200 nM.
Take `C[C@@H]1CC[C@H]2[C@@H](C)C(=O)O[C@@H]3O[C@@]4(C)CC[C@@H]1[C@]32OO4` [ARTEMISININ]: the IC50 in experiment [6] was 5 nM.
With `O=C(c1ccccc1C(F)(F)F)N(O)CCC(c1ccc(Cl)c(Cl)c1)P(=O)(O)O` (stereo not given), the “growth inhibition (GI)” value in experiment [4] is “inactive”. In addition, the inhibition in experiment [5] was 70%. In addition, the IC50 in experiment [1] stood at 9000 nM.
`Cc1ccccc1C(=O)N(O)CCC(c1ccc(Cl)c(Cl)c1)P(=O)(O)O` (stereo not given): in experiment [4], the “growth inhibition (GI)” value is “inactive”. For the same compound, the inhibition in experiment [5] turned out to be 95%. Besides, the values for the IC50 in experiment [6] and in experiment [1] were greater than 10000 nM and 830 nM, respectively.
Regarding `O=C(c1ccccc1Cn1cncn1)N(O)CCC(c1ccc(Cl)c(Cl)c1)P(=O)(O)O` (stereo not given), in experiment [4], the “growth inhibition (GI)” value is “inactive”. Besides, in experiment [5], the inhibition was 70%. In addition, the IC50 in experiment [6] was greater than 10000 nM; in experiment [1], 13000 nM. Also, in experiment [7], the Kd was 40 nM.
`O=C(Cc1ccccc1)N(O)CCCP(=O)(O)O`: the IC50 in experiment [3] is 13000 nM; in experiment [1], 67700 nM. For the same compound, the Kd in experiment [7] turned out to be 320 nM.
As for `O=C(CCCOc1ccccc1)NCC(=O)N(O)CCCP(=O)(O)O`, the results for the IC50 in experiment [2], in experiment [3] and in experiment [1] were 400 nM, 1000 nM and greater than 200000 nM, respectively.
As for `O=C(c1ccccc1OC(F)(F)F)N(O)CCC(c1ccc(Cl)c(Cl)c1)P(=O)(O)O` (stereo not given), the “growth inhibition (GI)” value in experiment [4] is “inactive”. Also, in experiment [5], the inhibition was 90%. Besides, the values for the IC50 in experiment [6] and in experiment [1] were greater than 10000 nM and 8000 nM, respectively. The Kd in experiment [7] is 90 nM.
Consider `O=C(c1ccc2ccccc2c1)N(O)CCCP(=O)(O)O`, for which the IC50 in experiment [1] came out at 2000 nM.
For `CC(=O)N(O)CCC(c1ccc(Cl)c(Cl)c1)P(=O)(O)O` (stereo not given), the Kd in experiment [7] was found to be 360 nM.
`O=C(c1ccco1)N(O)CCCP(=O)(O)O`: the IC50 in experiment [1] was determined as 48700 nM.
Take `O=C(c1ccccc1Nc1cccc(C(F)(F)F)c1)N(O)CCC(c1ccc(Cl)c(Cl)c1)P(=O)(O)O` (stereo not given): in experiment [4], the “growth inhibition (GI)” value is “inactive”. Besides, the inhibition in experiment [5] was 80%. The IC50 is greater than 10000 nM in experiment [6] and 19000 nM in experiment [1]. Further, the Kd in experiment [7] is 90 nM.
Regarding `O=C(c1cccnc1)N(O)CCCP(=O)(O)O`, the IC50 in experiment [1] was determined as 1600 nM.
As to `CC(=O)N(O)CCCP(=O)(O)O` [FR-900098], the IC50 in experiment [2] stood at 18 nM; in experiment [3] it was 51 nM.
